The record followed here is ChEMBL document CHEMBL5352427, “Isoquinolone derivatives as lysophosphatidic acid receptor 5 (LPA5) antagonists: Investigation of structure-activity relationships, ADME properties and analgesic effects” (Eur J Med Chem, 2022).

Data set [1] deals with Lysophosphatidic acid receptor 2 (Homo sapiens) (UniProt Q9HBW0). Nature of the data set: Antagonist activity at human LPA2 receptor expressed in CHO cells assessed as inhibition of LPA-induced calcium mobilization at 10 uM incubated for 15 mins by FLIPR analysis relative to control. In kind it is functional, cell-based. Summed up: (§1)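 Calcium mobilization in CHO cells overexpressing LPA1, LPA2 or LPA3, run by a contract lab under its own protocols; compounds tested at single 10 μM.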

Data set [2] deals with Lysophosphatidic acid receptor 1 (Homo sapiens) (UniProt Q92633). Nature of the data set: Antagonist activity at human LPA1 receptor expressed in CHO cells assessed as inhibition of LPA-induced calcium mobilization at 10 uM incubated for 15 mins by FLIPR analysis relative to control. In kind it is functional, cell-based. Summed up: as §1
A general note: Calcium flux is commonly read through the fluorescence of an indicator in the cells.

Data set [3] is described as follows: Effect on locomotory activity in CCI surgery-neuropathic pain induced Sprague-Dawley rat model at 17.8 mg/kg, ip measured for 60 mins by infrared motion-sensor analysis. In kind it is toxicity, organism-based. Conditions: in vivo, 1 h. An outline of the steps: (§2)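 Handled ≥3 days; rats pretreated 60 min with vehicle or 17.8 mg/kg i.p., then placed in activity chambers and locomotion recorded for 60 min.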

Data set [4] has as its system Rattus norvegicus. Kind of data set: Antiallodynic activity in CCI surgery-induced Sprague-Dawley rat neuropathic pain model assessed as reduction in paw withdrawal threshold at 17.8 mg/kg, ip measured after 5 hrs. In kind it is functional. Set-up: scale not given: the % may be the effect or the level left. An outline of the steps:
(§3)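 Adult male Sprague-Dawley rats (230–280 g, n=6/group) given CCI under i.p. ketamine 75 mg/kg/xylazine 5 mg/kg: four chromic gut ligatures about 1 mm apart on the right sciatic nerve. Drug given i.p. (1–2 ml/kg) in 20% DMSO/10% emulphor/saline. Mechanical paw withdrawal threshold measured every 30 min (26 g cutoff). Reported as mean ± SEM, two-way ANOVA.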

Data set [5] has as its system Rattus norvegicus. Kind of data set: Antiallodynic activity in CCI surgery neuropathic pain induced Sprague-Dawley rat neuropathic pain model assessed as reversal of hypersensitivity condition at 17.8 mg/kg, ip measured after 10 days. In kind it is functional. The conditions noted are these: time 10 day. Summed up:
as §3

Data set [6] is described as follows: Aqueous solubility of compound at pH 7.4. The class given is physicochemical. Conditions: aqueous medium. Summed up: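 Kinetic solubility: 20 mM DMSO stock diluted into PBS (1 mM KH2PO4, 3 mM Na2HPO4, 155 mM NaCl) to a target of 400 μM; triplicates quantified by LC-MS/MS against matrix-matched standards.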
Data set [7] relates to Rattus norvegicus. Kind of data set: Antinociceptive activity against in opioid-induced hyperalgesia Sprague-Dawley rat model assessed as reduction in mechanical hyperalgesia induced hypersensitivity at 5.6 to 17.8 mg/kg, ip and measured after 5 hrs. The class given is functional, organism-based. The conditions noted are these: dose 5.6-17.8 mg/kg. An outline of the steps:
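Opioid-induced hyperalgesia: after baselines on D−1 and D0, rats given four s.c. fentanyl injections of 0.06 mg/kg at 15 min intervals (0.24 mg/kg total); paw withdrawal thresholds tested after i.p. drug on days 1–2 post-fentanyl.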

For data set [8], the target named is T1, Lysophosphatidic acid receptor 5 (Homo sapiens, UniProt Q9H1C0). Kind of data set: Antagonist activity at human LPA5 receptor expressed in RH7777 cells assessed as inhibition of EC80 concentration of hexadecyl LPA-induced calcium mobilization incubated for 15 mins by FLIPR method relative to hexadecyl LPA. The class given is functional, cell-based. The conditions noted are these: filed as antagonist.

For data set [9], the target named is T1, Lysophosphatidic acid receptor 5. Kind of data set: Agonist activity at human LPA5 receptor expressed in RH7777 cells assessed as calcium mobilization incubated for 15 mins by FLIPR method. In kind it is functional, cell-based. Summed up: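 RH7777 cells stably expressing hLPA5, plated 20,000/well in 0.2% FBS medium 18–20 h, loaded 45 min at 37 °C with Calcium 5 dye in HBSS/20 mM HEPES/2.5 mM probenecid pH 7.4. […] Duplicates.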

The target of data set [10] is T2, Lysophosphatidic acid receptor 3 (Homo sapiens) (UniProt Q9UBY5).
T2 sequence (whole entry): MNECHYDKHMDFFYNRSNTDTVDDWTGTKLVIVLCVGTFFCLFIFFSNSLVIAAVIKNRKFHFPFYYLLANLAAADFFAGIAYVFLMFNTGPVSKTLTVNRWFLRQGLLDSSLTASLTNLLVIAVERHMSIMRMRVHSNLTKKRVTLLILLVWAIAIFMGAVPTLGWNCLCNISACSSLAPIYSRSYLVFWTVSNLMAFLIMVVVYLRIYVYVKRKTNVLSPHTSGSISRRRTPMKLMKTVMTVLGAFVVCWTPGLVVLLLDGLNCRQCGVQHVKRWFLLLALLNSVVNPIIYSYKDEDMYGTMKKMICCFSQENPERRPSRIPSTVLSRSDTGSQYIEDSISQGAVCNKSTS
Kind of data set: Antagonist activity at human LPA3 receptor expressed in CHO cells assessed as inhibition of LPA-induced calcium mobilization at 10 uM incubated for 15 mins by FLIPR analysis relative to control. In kind it is functional, cell-based. Summed up:
as §1

The nature of data set [11]: Drug concentration in Sprague-Dawley rat brain at 17.8 mg/kg, ip measured after 30 mins by LC-MS/MS analysis. The class given is ADME, organism-based. The conditions noted are these: read-out: Ct. An outline of the steps:
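Male Sprague-Dawley rats (258–277 g) given 17.8 mg/kg i.p. in 5% Cremophor/5% ethanol/saline; at 30 min two rats anesthetized with isoflurane, cardiac blood taken, PBS-perfused; brains homogenized 1:4 (w/v) in 25% isopropanol and quantified by LC-MS/MS.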

Data set [12] addresses T1, Lysophosphatidic acid receptor 5. Kind of data set: Antagonist activity at human LPA5 receptor expressed in RH7777 cells assessed as inhibition of EC80 concentration of LPA-induced cAMP accumulation preincubated for 30 mins followed by Eu-cAMP tracer addition and measured after 1 hr by TR-FRET assay relative to hexadecyl LPA. The class given is functional, cell-based. The conditions noted are these: filed as antagonist. Summed up:
(§4)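 hLPA5-RH7777 cells, switched to 0.2% FBS medium 20 h prior, lifted with versene, 2,000 cells/well in HBSS/5 mM HEPES/0.1% BSA/0.5 mM IBMX pH 7.4. Compound dilutions with hexadecyl LPA 16:0 EC80 (300 nM) plus forskolin, 30 min room temperature; LANCE Ultra Eu-cAMP tracer/ULight-anti-cAMP 1 h; TR-FRET 665 nm converted to cAMP via standard curve. Three-parameter logistic IC50; ≥3 experiments in duplicate.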
A general note: Changes in cAMP serve as a functional read-out for many G protein-coupled receptors.

Data set [13] has the same target. Nature of the data set: Antagonist activity at human LPA5 receptor expressed in RH7777 cells assessed as inhibition of EC80 concentration of LPA-induced cAMP accumulation preincubated for 30 mins followed by Eu-cAMP tracer addition and measured after 1 hr by TR-FRET assay. The class given is functional, cell-based. Summed up: as §4
The target is the same in data set [14]. Kind of data set: Antagonist activity at human LPA5 receptor expressed in RH7777 cells assessed as inhibition of EC80 concentration of hexadecyl LPA-induced calcium mobilization incubated for 15 mins by FLIPR method. The class given is functional, cell-based.
Data set [15] can be described thus: Apparent permeability across apical to basolateral side in MDCK-MDR1 cells incubated for 90 mins by LC-MS/MS analysis. In kind it is ADME, cell-based, Canis lupus familiaris. The conditions noted are these: dog, mdck-mdr1, 1.5 h. Summed up: (§5)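 MDCK-MDR1 cells (passage 5) grown 3 days on Transwell polycarbonate inserts; transport buffer HBSS/10 mM HEPES/0.25% BSA pH 7.4, 30 min preincubation 37 °C with TEER check. 10 μM test article added apical (A-to-B) or basolateral (B-to-A); receiver sampled at 30, 60, 90 min, LC-MS/MS. Papp = (dQ/dt)/(A·Ci); efflux ratio B-to-A/A-to-B. Atenolol, propranolol, digoxin references.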

In data set [16] the test system is Rattus norvegicus. Kind of data set: Antiallodynic activity against CFA-induced Sprague-Dawley rat inflammatory pain model assessed as reduction in paw withdrawal threshold at 17.8 mg/kg measured after 5 hrs. In kind it is functional, organism-based. An outline of the steps: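 Adult male Sprague-Dawley rats (230–280 g, n=6/group); 0.1 ml CFA injected into right hind paw. Compounds i.p. (1–2 ml/kg) in 20% DMSO/10% emulphor/saline; AS2717638 in 30% propylene glycol vehicle. Mechanical paw withdrawal threshold (cut-off 26 g) measured every 30 min after single dose; two-way ANOVA, mean ± SEM.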

The subject of data set [17] is Rattus norvegicus. Kind of data set: Antiallodynic activity in CCI surgery neuropathic pain induced ip dosed Sprague-Dawley rat hyperalgesia model assessed as reduction in mechanical allodynia by measuring reduction in paw threshold measured after 10 days. The class given is functional, organism-based. The conditions noted are these: dose 3.2-17.8 mg/kg, time 10.0 day. Summed up:
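Male Sprague-Dawley rats (n=6), ketamine/xylazine anesthesia; four chromic gut ligatures ~1 mm apart around the right sciatic nerve. Drugs i.p. in DMSO/emulphor/saline (AS2717638 in propylene glycol vehicle), single or cumulative dosing with paw withdrawal threshold (cut-off 26 g) measured every 30 min.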

The target in data set [18] is Lysophosphatidic acid receptor 4 (Homo sapiens) (UniProt Q99677). Kind of data set: Antagonist activity at human LPA4 receptor expressed in CHO cells assessed as inhibition of LPA-induced calcium accumulation preincubated for 30 mins followed by Eu-cAMP tracer addition and measured after 1 hr by TR-FRET assay relative to hexadecyl LPA. The class given is functional, cell-based. On the technique in general: Time-resolved FRET reads energy transfer from a long-lived donor to a nearby acceptor.

Data set [19] is described as follows: Substrate activity at P-glycoprotein (unknown origin) in MDCK-MDR1 cells assessed as efflux ratio of apparent permeability across basolateral to apical over apical to basolateral side measured after 90 mins by LC-MS/MS analysis. In kind it is ADME, cell-based, Canis lupus familiaris. Conditions: dog, mdck-mdr1, 1.5 h. An outline of the steps: as §5
A short description of data set [20]: Effect on locomotory activity in opioid-induced hyperalgesia Sprague-Dawley rat model at 17.8 mg/kg, ip measured for 60 mins by infrared motion-sensor analysis. In kind it is toxicity, organism-based. The conditions noted are these: in vivo, 1 h. Summed up: as §2

≈ marks a conversion by molar mass, not a printed value. Calls of active or inactive are those of the source. A value given as a limit tells only on which side of the number the result lay.

T1 sequence (Q9H1C0 whole entry): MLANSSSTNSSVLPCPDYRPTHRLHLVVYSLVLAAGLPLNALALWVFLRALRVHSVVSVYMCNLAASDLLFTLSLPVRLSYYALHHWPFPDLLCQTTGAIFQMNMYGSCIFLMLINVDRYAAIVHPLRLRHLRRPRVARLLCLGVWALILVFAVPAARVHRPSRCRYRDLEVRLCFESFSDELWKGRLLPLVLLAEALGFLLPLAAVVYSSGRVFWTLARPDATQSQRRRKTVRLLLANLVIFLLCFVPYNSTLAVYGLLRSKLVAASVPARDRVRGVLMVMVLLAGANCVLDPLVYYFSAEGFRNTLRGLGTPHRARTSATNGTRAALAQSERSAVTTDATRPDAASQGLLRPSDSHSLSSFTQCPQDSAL
Chain of Lysophosphatidic acid receptor 4 (Homo sapiens) (Q99677 whole entry): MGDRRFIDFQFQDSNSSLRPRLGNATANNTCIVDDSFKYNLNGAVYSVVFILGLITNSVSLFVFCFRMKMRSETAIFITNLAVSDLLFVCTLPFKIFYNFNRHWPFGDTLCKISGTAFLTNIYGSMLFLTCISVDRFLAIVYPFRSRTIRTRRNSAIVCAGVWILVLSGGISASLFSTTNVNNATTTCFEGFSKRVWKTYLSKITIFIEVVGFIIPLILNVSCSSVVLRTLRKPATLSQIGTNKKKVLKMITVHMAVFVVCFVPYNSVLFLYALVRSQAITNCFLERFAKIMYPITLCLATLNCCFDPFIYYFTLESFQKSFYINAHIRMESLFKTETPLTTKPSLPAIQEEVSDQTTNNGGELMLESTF
Chain of Lysophosphatidic acid receptor 1 (Homo sapiens) (Q92633 whole entry): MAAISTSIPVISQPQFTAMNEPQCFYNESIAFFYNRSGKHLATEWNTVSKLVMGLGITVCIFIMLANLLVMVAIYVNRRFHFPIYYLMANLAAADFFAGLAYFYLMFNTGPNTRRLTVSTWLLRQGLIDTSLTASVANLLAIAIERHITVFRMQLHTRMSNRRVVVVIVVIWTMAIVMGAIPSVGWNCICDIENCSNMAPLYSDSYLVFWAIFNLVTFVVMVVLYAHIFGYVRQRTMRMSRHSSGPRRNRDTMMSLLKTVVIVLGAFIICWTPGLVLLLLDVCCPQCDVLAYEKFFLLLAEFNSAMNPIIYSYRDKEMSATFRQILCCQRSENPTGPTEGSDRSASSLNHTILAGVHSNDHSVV
Chain of Lysophosphatidic acid receptor 2 (Homo sapiens) (Q9HBW0 whole entry): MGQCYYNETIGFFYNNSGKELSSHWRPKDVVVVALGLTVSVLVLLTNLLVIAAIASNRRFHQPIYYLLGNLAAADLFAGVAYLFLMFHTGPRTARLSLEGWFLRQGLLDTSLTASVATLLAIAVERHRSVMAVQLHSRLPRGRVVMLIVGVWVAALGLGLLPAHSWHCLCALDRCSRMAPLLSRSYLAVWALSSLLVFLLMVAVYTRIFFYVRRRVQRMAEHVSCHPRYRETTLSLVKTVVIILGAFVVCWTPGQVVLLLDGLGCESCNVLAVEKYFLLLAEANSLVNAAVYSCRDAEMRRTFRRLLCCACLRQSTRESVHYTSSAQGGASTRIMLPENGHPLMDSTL

In the case of `C#CC1CCN(C(=O)c2cn(-c3ccc4scc(C)c4c3)c(=O)c3cc(OC)c(OC)cc23)CC1`, the inhibition was less than 50% in [1]; less than 50% in data set [2]; 107% in data set [8]; less than 50% in data set [10]; 100% in data set [12]; less than 50% in [18]. The Activity entry in [3] is “Non-Toxic”; with Rattus norvegicus [4] it was 100%; in the data set on Rattus norvegicus [5], 100%; with Rattus norvegicus [17], “Dose-Dependent Effect”; in data set [20] it was “Non-Toxic”. The kinetic solubility in [6] turned out to be 19.5 µM (≈ 9.49 µg/mL). Moreover, the outcome in the data set on Rattus norvegicus [7] and with Rattus norvegicus [16] was Active. Moreover, in [9], the result was inactive. The concentration at 0.5 h in data set [11] came to 652 ng/mL. For the same compound, the values for the IC50 in data set [13] and in data set [14] were 350 nM and 32 nM, respectively. Moreover, the Papp in data set [15] is listed as 31.1 10^-6 cm/s. Besides, the Ratio in data set [19] is 1.2.

The inhibition is the relative decrease from the control value, in per cent. What is called kinetic solubility is solubility judged after dilution from a stock solution rather than from solid. The IC50 is the midpoint of a concentration-inhibition curve.
